We go through 1 compound from ChEMBL document CHEMBL4400543, “Identification and Characterization of AES-135, a Hydroxamic Acid-Based HDAC Inhibitor That Prolongs Survival in an Orthotopic Mouse Model of Pancreatic Cancer” (J Med Chem, 2019).

Active and inactive are the calls of the source.

Series [1] deals with T1, Protein deacetylase HDAC6 (Homo sapiens, UniProt Q9UBN7).
T1 sequence (Q9UBN7 whole entry): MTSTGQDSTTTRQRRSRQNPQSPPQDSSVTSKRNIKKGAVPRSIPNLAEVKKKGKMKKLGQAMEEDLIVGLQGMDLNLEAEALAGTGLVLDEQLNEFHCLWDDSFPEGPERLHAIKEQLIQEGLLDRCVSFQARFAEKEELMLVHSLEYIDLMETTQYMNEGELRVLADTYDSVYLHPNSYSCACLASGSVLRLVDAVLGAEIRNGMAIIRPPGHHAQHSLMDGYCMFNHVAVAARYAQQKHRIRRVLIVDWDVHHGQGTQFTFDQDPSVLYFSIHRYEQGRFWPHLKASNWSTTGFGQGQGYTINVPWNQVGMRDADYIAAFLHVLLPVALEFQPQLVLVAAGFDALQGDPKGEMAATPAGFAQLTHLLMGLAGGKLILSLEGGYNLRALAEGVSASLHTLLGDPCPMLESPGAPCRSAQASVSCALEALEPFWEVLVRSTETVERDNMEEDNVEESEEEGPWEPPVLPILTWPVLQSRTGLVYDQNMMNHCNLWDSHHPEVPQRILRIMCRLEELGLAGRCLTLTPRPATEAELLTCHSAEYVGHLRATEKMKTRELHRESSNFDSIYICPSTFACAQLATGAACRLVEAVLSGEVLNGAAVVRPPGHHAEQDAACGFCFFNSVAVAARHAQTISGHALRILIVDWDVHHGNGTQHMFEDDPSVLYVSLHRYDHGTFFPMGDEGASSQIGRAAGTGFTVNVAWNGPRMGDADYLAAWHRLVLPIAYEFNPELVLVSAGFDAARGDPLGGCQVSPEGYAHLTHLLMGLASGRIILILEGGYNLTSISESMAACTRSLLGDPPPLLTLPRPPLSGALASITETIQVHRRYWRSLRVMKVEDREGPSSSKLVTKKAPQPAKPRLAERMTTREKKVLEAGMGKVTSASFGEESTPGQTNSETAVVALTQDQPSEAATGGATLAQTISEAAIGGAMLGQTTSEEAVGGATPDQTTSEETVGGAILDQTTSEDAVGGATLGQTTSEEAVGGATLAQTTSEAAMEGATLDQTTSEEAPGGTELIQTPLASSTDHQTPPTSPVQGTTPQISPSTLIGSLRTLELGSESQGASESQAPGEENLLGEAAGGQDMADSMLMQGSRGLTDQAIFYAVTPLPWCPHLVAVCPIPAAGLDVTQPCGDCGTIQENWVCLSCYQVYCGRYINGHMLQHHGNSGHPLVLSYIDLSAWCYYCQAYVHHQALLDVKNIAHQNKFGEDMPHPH
The series can be described thus: Inhibition of recombinant human HDAC6 expressed in SF9 baculoviral system using FAM-labeled acetylated peptide as substrate by EMSA. The gist of the method:
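Full-length recombinant human enzyme from an Sf9 baculovirus system, in 100 mM HEPES pH 7.5 with 25 mM KCl, 0.1% BSA, 0.01% Triton X-100 and 1% DMSO. Final enzyme was 0.5 nM for HDAC3, 60 nM for HDAC6 and 5.0 nM for HDAC8. FAM-acetylated peptide was 1 μM. The read-out was product/(substrate+product) by microfluidic mobility shift, with inhibition set against DMSO and no-enzyme controls (quadruplicate). Compounds were tested at 12 threefold-spaced concentrations, and IC50 came from a four-parameter sigmoid fit.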
Background: A gel shift assay detects complexes by their altered migration in electrophoresis.

The next series concerns the target Histone deacetylase 3 (Homo sapiens, UniProt O15379). The series can be described thus: Inhibition of recombinant human HDAC3 expressed in SF9 baculoviral system at 10 uM using FAM-labeled acetylated peptide as substrate by EMSA relative to control. The gist of the method: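 Single-point screen at 10 μM compound, using full-length recombinant human enzyme expressed in Sf9 cells. Buffer was HEPES pH 7.5 with KCl, BSA and Triton X-100, and 1% DMSO. Final enzyme was 0.5 nM for HDAC3, 60 nM for HDAC6 and 5.0 nM for HDAC8, with 1 μM FAM-acetylated peptide. Percent inhibition was derived from the product sum ratio relative to DMSO-only (0%) and no-enzyme (100%) controls.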

The species named for another series is Homo sapiens. The series can be described thus: Cytotoxicity against human D425 cells at 39 nM after 72 hrs by Presto Blue assay. The format is functional, cell-based. The method, boiled down:
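D425 and D458 medulloblastoma cells in DMEM high glucose with 20% FBS, seeded at 1000 cells/well in medium with 1% FBS. Twofold dilutions from 20 μM down to 39 nM. Exposed 3 days at 37 °C. Presto Blue added about 4 h before fluorescence read (540–570 nm). IC50 from % viability versus log concentration.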

Series [2] concerns the target Signal transducer and activator of transcription 3 (Homo sapiens) (UniProt P40763). The series can be described thus: Inhibition of STAT3 phosphorylation at Y705 residue in human MDA-MB-231 cells up to 30 uM after 5 hrs by Western blot method. The format is cell-based. The method, boiled down: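 Run on 4–15% SDS-PAGE and transferred to PVDF. Primary antibodies 1:1000 overnight at 4 °C, HRP or fluorescent secondary 1:5000, ECL detection, β-actin loading control.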
(In general: In western blotting, separated proteins are transferred to a membrane and probed.)

A short description of series [3]: Intrinsic clearance in ICR/CD1 mouse hepatocytes assessed per million cells at 1 uM up to 120 mins by LC-MS/MS analysis. The format is ADME, cell-based, Hepatocyte. The settings on record: 2 h.
A short description of series [4]: Drug uptake in NSG mouse serum at 40 mg/kg, ip administered daily for 5 days by HPLC-MS/MS analysis. The format is ADME, organism-based. The note with it: read-out: Drug uptake. The method, boiled down:
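NSG mice dosed IP once daily for 5 days at 10 or 40 mg/kg, n = 6. Blood collected 5 h after the final injection for serum drug concentration, reported ± SD.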

In another series the test system is Pa03C. Kind of series: Cytotoxicity against human Pa03C cells assessed as reduction in tumor spheroid intensity after 72 hrs in presence of human CAF19 cells by Alamar Blue assay. Type of series: functional, cell-based. The gist of the method:
(§1)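 3D spheroids of patient-derived PDAC cells (tomato red) alone or with CAF19 cells, plus CAF cultures. Imaging read-outs: area is the μ2 of objects above a tomato red intensity threshold; intensity is summed red or green pixel fluorescence after background removal. n = 3–5.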
In general terms: Resazurin is reduced to fluorescent resorufin, in cell work by metabolically active cells.

Series [5] has as its system Panc1005. Kind of series: Cytotoxicity against human Panc 10.05 cells assessed as reduction in tumor spheroid area after 72 hrs in presence of human CAF19 cells by Alamar Blue assay. The format is functional, cell-based. The note with it: Panc1005, 72 h. The gist of the method:
as §1

The subject of series [6] is Panc1005. The series can be described thus: Cytotoxicity against human Panc 10.05 cells assessed as reduction in tumor spheroid intensity after 72 hrs by Alamar Blue assay. Type of series: functional, cell-based. The settings on record: Panc1005, 72 h. The method, boiled down:
as §1

Series [7] in a line: Selectivity ratio of IC50 for human CAF19 cells to IC50 for human Pa03C cells.
Series [8] can be described thus: Selectivity ratio of IC50 for human CAF19 cells to IC50 for human Panc 10.05 cells.
A short description of series [9]: Toxicity in NSG mouse at 10 to 40 mg/kg, ip assessed as induction of body weight loss administered daily for 5 days by HPLC-MS/MS analysis. Type of series: organism-based. The note with it: in vivo, 120 h. The gist of the method:
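NSG mice were given 10 or 40 mg/kg IP once daily for 5 days (n = 6). Blood was drawn 5 h after the last injection for compound measurement. Toxicity was judged by percentage weight loss versus vehicle-treated mice.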

The test system of the next series is Mus musculus. Kind of series: Antitumor activity against mouse KPC cells allografted in […] C57BI/6 mouse assessed as mean survival time at 50 mg/kg, ip administered daily for 5 days per week for 1 month starting on day 7 post implantation (reference value: 29.5 days). Type of series: functional, organism-based.

Chain of Signal transducer and activator of transcription 3 (Homo sapiens) (P40763 whole entry): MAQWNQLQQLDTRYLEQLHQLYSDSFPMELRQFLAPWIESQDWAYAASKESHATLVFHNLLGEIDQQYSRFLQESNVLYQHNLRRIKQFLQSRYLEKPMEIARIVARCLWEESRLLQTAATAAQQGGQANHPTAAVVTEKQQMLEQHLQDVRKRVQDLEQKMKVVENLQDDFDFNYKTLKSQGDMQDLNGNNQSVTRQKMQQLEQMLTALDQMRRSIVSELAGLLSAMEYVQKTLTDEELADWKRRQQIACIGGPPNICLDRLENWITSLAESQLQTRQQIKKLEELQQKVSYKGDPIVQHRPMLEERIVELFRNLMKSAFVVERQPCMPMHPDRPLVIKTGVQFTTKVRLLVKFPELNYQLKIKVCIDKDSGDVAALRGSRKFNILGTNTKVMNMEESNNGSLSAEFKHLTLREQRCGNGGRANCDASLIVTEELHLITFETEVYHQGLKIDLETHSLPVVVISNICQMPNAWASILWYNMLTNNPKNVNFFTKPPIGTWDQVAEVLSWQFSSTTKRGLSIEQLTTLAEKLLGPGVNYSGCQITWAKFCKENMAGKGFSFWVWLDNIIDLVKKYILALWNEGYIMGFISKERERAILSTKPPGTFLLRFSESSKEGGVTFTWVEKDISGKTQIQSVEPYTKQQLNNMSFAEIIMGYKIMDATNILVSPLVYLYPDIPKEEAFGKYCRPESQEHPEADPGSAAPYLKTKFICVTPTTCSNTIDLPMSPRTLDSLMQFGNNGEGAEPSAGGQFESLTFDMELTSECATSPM
Chain of Histone deacetylase 3 (O15379 whole entry): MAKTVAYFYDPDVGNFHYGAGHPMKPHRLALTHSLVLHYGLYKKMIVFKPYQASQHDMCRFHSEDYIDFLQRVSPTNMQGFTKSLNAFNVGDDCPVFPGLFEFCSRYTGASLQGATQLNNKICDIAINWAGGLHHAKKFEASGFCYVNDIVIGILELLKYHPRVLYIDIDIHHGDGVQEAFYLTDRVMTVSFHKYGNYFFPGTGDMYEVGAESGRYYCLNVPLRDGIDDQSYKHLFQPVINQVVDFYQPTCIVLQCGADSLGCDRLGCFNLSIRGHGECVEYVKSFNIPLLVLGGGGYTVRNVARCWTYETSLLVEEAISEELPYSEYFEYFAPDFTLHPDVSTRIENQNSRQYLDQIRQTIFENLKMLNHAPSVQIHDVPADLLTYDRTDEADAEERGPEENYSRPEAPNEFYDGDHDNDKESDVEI

The term IC50 denotes the concentration that inhibits the measured activity by half. Usually inhibition stands for the change of the read-out against control, counted positive when it falls. As for `CC(C)(C)c1ccc(CN(C(=O)CN(Cc2c(F)c(F)c(F)c(F)c2F)S(=O)(=O)c2ccc(F)cc2)c2ccc(C(=O)NO)cc2)cc1`, the IC50 in [1] was found to be 190 nM; in the series with Pa03C, 1560 nM; in the series on Panc1005 [5], 940 nM; in the series on Panc1005 [6], 600 nM. Moreover, the inhibition on Histone deacetylase 3 turned out to be 98%. Besides, the outcome in the series listed under Homo sapiens was Active. Besides, the inhibition result in series [2] was “inactive”. Moreover, in series [3], the CLH stood at 36 µL/min. Besides, the concentration at 120 h in [4] was 2640 nM. Further, the “Ratio IC50” value in series [7] and in [8] was 5 - 6 in each case. Moreover, the Activity result in [9] is “Non-Toxic”. Further, the result in the series with Mus musculus was inactive.
